Source: ChEMBL document CHEMBL1148054, “Chemical and bioactive constituents from Zanthoxylum simulans” (J Nat Prod, 1994)
pEC50: −log10 of the molar value.

What was measured:
[1] = tested on: HL-60; experiment: Induction of terminal cell differentiation in human HL60 cells assessed as cell viability at 15.4 uM by trypan blue exclusion method; format: functional; conditions: read-out: Activity
How it was run: (§1)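 HL-60 cells preincubated 18 h at 1.2×10^5 cells/ml, then exposed 4 days to samples in DMSO (final 0.1%). Viability by trypan blue exclusion: viable/(viable+dead)×100. Cell counts also taken after 4 days.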

[2] = tested on: HL-60; experiment: Induction of terminal cell differentiation in human HL60 cells assessed as cell viability at 30.7 uM by trypan blue exclusion method; format: functional; conditions: read-out: Activity; how it was run: as §1
[3] = tested on: HL-60; experiment: Induction of terminal cell differentiation in human HL60 cells assessed as cell viability at 61.5 uM by trypan blue exclusion method; format: functional; conditions: read-out: Activity; how it was run: as §1
[4] = tested on: HL-60; experiment: Induction of terminal cell differentiation in human HL60 cells assessed as naphthol AS-D chloroacetate esterase activity at 30.7 uM after 4 days; format: functional
How it was run: (§2)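 HL-60 cells were grown in RPMI 1640 with 5% heat-inactivated calf serum at 37°, 5% CO2. They were diluted to 1.2×10^5 cells/ml, preincubated 18 h, then exposed 4 days to DMSO-dissolved samples (final DMSO 0.1%, matched vehicle controls). Specific esterase (naphthol AS-D chloroacetate) was scored cytochemically with a commercial kit as the percentage of differentiated cells.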

[5] = tested on: HL-60; experiment: Induction of terminal cell differentiation in human HL60 cells assessed as naphthol AS-D chloroacetate esterase activity at 61.5 uM after 4 days; format: functional; how it was run: as §2
[6] = tested on: HL-60; experiment: Induction of cell differentiation in human HL60 cells assessed as alpha naphthyl esterase activity at 3.8 uM after 4 days; format: functional
How it was run: (§3)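 HL-60 cells in RPMI 1640 with 5% heat-inactivated calf serum at 37° under 5% CO2. Log-phase cells diluted to 1.2×10^5 cells/ml and preincubated 18 h, then samples added in DMSO (final 0.1%, DMSO controls). Cells scored after 4 days.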

[7] = tested on: HL-60; experiment: Induction of cell differentiation in human HL60 cells assessed as alpha naphthyl esterase activity at 7.7 uM after 4 days; format: functional; how it was run: as §3
[8] = tested on: HL-60; experiment: Induction of cell differentiation in human HL60 cells assessed as alpha naphthyl esterase activity at 15.4 uM after 4 days; format: functional; how it was run: as §3
[9] = tested on: HL-60; experiment: Induction of cell differentiation in human HL60 cells assessed as alpha naphthyl esterase activity at 30.7 uM after 4 days; format: functional; how it was run: as §3
[10] = tested on: HL-60; experiment: Induction of cell differentiation in human HL60 cells assessed as alpha naphthyl esterase activity at 61.5 uM after 4 days; format: functional; how it was run: as §3
[11] = tested on: HL-60; experiment: Induction of terminal cell differentiation in human HL60 cells at 3.8 uM after 4 days by NBT reduction assay; format: functional
How it was run: (§4)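 Log-phase HL-60 cells (RPMI 1640, 5% heat-inactivated calf serum, 37°, 5% CO2) were diluted to 1.2×10^5 cells/ml, preincubated 18 h, then treated 4 days with samples in DMSO (final 0.1%; DMSO controls). 10^6 cells were mixed 1:1 with fresh PBS holding 2 mg/ml NBT and 5 μg/ml TPA, 1 h at 37°. Formazan-positive cells were counted microscopically as % NBT-positive.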

[12] = tested on: HL-60; experiment: Induction of terminal cell differentiation in human HL60 cells at 7.7 uM after 4 days by NBT reduction assay; format: functional; how it was run: as §4
[13] = tested on: HL-60; experiment: Induction of terminal cell differentiation in human HL60 cells at 15.4 uM after 4 days by NBT reduction assay; format: functional; how it was run: as §4
[14] = tested on: HL-60; experiment: Induction of terminal cell differentiation in human HL60 cells at 30.7 uM after 4 days by NBT reduction assay; format: functional; how it was run: as §4
[15] = tested on: HL-60; experiment: Induction of terminal cell differentiation in human HL60 cells assessed as inhibition of [3H]thymidine incorporation at 61.5 uM after 4 days; format: functional; set-up: scale not given: the % may be the effect or the level left
How it was run: (§5)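 HL-60 cells were kept in RPMI 1640 with 5% heat-inactivated calf serum and penicillin/streptomycin at 37° under 5% CO2. Log-phase cells were diluted to 1.2×10^5 cells/ml and preincubated 18 h. Samples were added in DMSO (final 0.1%; vehicle controls matched) for 4 days. Aliquots then got 0.5 μCi/ml [3H]thymidine for 16 h more, were harvested and scintillation-counted. % incorporation per 10^6 cells = sample DPM / DMSO-control DPM.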

[16] = tested on: HL-60; experiment: Induction of terminal cell differentiation in human HL60 cells assessed as inhibition of [3H]thymidine incorporation at 30.7 uM after 4 days; format: functional; set-up: scale not given: the % may be the effect or the level left; how it was run: as §5
[17] = tested on: HL-60; experiment: Induction of terminal cell differentiation in human HL60 cells assessed as inhibition of [3H]thymidine incorporation at 15.4 uM after 4 days; format: functional; set-up: scale not given: the % may be the effect or the level left; how it was run: as §5
[18] = tested on: HL-60; experiment: Induction of terminal cell differentiation in human HL60 cells assessed as inhibition of [3H]thymidine incorporation at 7.7 uM after 4 days; format: functional; set-up: scale not given: the % may be the effect or the level left; how it was run: as §5
[19] = tested on: HL-60; experiment: Induction of terminal cell differentiation in human HL60 cells assessed as inhibition of [3H]thymidine incorporation at 3.8 uM after 4 days; format: functional; set-up: scale not given: the % may be the effect or the level left; how it was run: as §5
[20] = tested on: HL-60; experiment: Induction of terminal cell differentiation in human HL60 cells at 61.5 uM after 4 days by NBT reduction assay; format: functional; how it was run: as §4
[21] = Antiplatelet activity against rabbit platelet assessed as inhibition of arachidonic acid-induced platelet aggregation at 100 ug/ml; format: functional; conditions: Oryctolagus cuniculus
[22] = Antiplatelet activity against rabbit platelet assessed as inhibition of collagen-induced platelet aggregation at 100 ug/ml; format: functional; conditions: Oryctolagus cuniculus
[23] = Antiplatelet activity against rabbit platelet assessed as inhibition of platelet activating factor-induced platelet aggregation at 100 ug/ml; format: functional; conditions: Oryctolagus cuniculus
[24] = tested on: HL-60; experiment: Induction of terminal cell differentiation in human HL60 cells assessed as naphthol AS-D chloroacetate esterase activity at 15.4 uM after 4 days; format: functional; how it was run: as §2
[25] = tested on: HL-60; experiment: Induction of terminal cell differentiation in human HL60 cells assessed as naphthol AS-D chloroacetate esterase activity at 7.7 uM after 4 days; format: functional; how it was run: as §2
[26] = tested on: HL-60; experiment: Induction of terminal cell differentiation in human HL60 cells assessed as naphthol AS-D chloroacetate esterase activity at 3.8 uM after 4 days; format: functional; how it was run: as §2
[27] = Cytotoxicity against human BC1 cells; format: functional; conditions: read-out: ED50 (the source's name)
How it was run: (§6)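 Cultured human cancer lines and murine P-388 cells. Complete dose-response data from at least five concentrations of test substance, each tested in duplicate.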

[28] = tested on: HT-1080; experiment: Cytotoxicity against human HT1080 cells; format: functional; conditions: read-out: ED50 (the source's name); how it was run: as §6
[29] = tested on: Lu1; experiment: Cytotoxicity against human Lu1 cells; format: functional; conditions: read-out: ED50 (the source's name); how it was run: as §6
[30] = tested on: SK-MEL; experiment: Cytotoxicity against human SK-MEL cells; format: functional; conditions: read-out: ED50 (the source's name); how it was run: as §6
[31] = tested on: Col2; experiment: Cytotoxicity against human Col2 cells; format: functional; conditions: read-out: ED50 (the source's name); how it was run: as §6
[32] = tested on: KB; experiment: Cytotoxicity against human KB cells; format: functional; conditions: read-out: ED50 (the source's name); how it was run: as §6
[33] = Cytotoxicity against human multidrug-resistant KBV1 cells in presence of vinblastine; format: functional; conditions: KB-V1, read-out: ED50 (the source's name); how it was run: as §6
[34] = Cytotoxicity against human multidrug-resistant KBV1 cells in absence of vinblastine; format: functional; conditions: KB-V1, read-out: ED50 (the source's name); how it was run: as §6
[35] = tested on: P388; experiment: Cytotoxicity against mouse P388 cells; format: functional; conditions: read-out: ED50 (the source's name); how it was run: as §6
[36] = tested on: A-431; experiment: Cytotoxicity against human A431 cells; format: functional; conditions: read-out: ED50 (the source's name); how it was run: as §6
[37] = tested on: LNCaP; experiment: Cytotoxicity against human LNCAP cells; format: functional; conditions: read-out: ED50; how it was run: as §6
[38] = tested on: ZR-75-1; experiment: Cytotoxicity against human ZR-75-1 cells; format: functional; conditions: ZR-75-1, read-out: ED50; how it was run: as §6
[39] = Cytotoxicity against human U373 cells; format: functional, U-373MG ATCC; conditions: U373 MG, read-out: ED50; how it was run: as §6
[40] = tested on: HL-60; experiment: Induction of terminal cell differentiation in human HL60 cells assessed as cell viability at 3.8 uM by trypan blue exclusion method; format: functional; conditions: read-out: Activity; how it was run: as §1
[41] = tested on: HL-60; experiment: Induction of terminal cell differentiation in human HL60 cells assessed as cell viability at 7.7 uM by trypan blue exclusion method; format: functional; conditions: read-out: Activity; how it was run: as §1

## CC(C)C(=O)CCC1(C)C=Cc2c(c3ccccc3n(C)c2=O)O1 (stereo unspecified)
[1]
  viability at 15.4 µM: 98%
[2]
  viability at 30.7 µM: 96%
[3]
  viability at 61.5 µM: 85%
[4]
  Activity: 9.4%
[5]
  Activity: 5%
[6]
  Activity: 5%
[7]
  Activity: 5%
[8]
  Activity: 5.5%
[9]
  Activity: 12.22%
[10]
  Activity: 48.9%
[11]
  Activity: 5.5%
[12]
  Activity: 4.5%
[13]
  Activity: 8%
[14]
  Activity: 9.9%
[15]
  Activity: 31.6%
[16]
  Activity: 0%
[17]
  Activity: 0%
[18]
  Activity: 0%
[19]
  Activity: 0%
[20]
  Activity: 53.1%
[21]
  inhibition at 100 µg/mL: 100%
[22]
  inhibition at 100 µg/mL: 83.9%
[23]
  inhibition at 100 µg/mL: 100%
[24]
  Activity: 8%
[25]
  Activity: 6.5%
[26]
  Activity: 5.5%
[27]
  pEC50: < 4.22
[28]
  pEC50: < 4.22
[29]
  pEC50: < 4.22
[30]
  pEC50: 4.44
[31]
  pEC50: < 4.22
[32]
  pEC50: 4.33
[33]
  pEC50: 5.40
[34]
  pEC50: 4.61
[35]
  pEC50: 5.01
[36]
  pEC50: < 4.22
[37]
  EC50: > 60 µM
[38]
  EC50: 11.1 µM
[39]
  EC50: > 60 µM
[40]
  viability at 3.8 µM: 97%
[41]
  viability at 7.7 µM: 98%
